In brackets after ≈: the same amount, converted by molar mass.
Assays:
[1] = tested on: Mycobacterium tuberculosis; test: Antitubercular activity against Mycobacterium tuberculosis H37Rv ATCC 27294 at 7.8 ug/ml after 5 days by microplate alamar blue assay; format: functional
How it was run: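 Single-concentration primary screen at 7.8 µg/mL against M. tuberculosis H37Rv (ATCC-27294) by MABA, read as percent inhibition. Run in Middlebrook 7H9 broth, with BACTEC 12B medium also cited, at 37 °C for 5 days. Then 1:1 Alamar Blue/10% Tween 80 added and incubated 24 h. Colour read: blue = inhibition, pink = growth.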

[2] = tested on: Mycobacterium tuberculosis; test: Antitubercular activity against Mycobacterium tuberculosis H37Rv ATCC 27294 after 5 days by microplate alamar blue assay; format: functional; settings: H37Rv ATCC 27294, 120 h
How it was run: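 Retest of compounds above 90% inhibition in the primary screen. Two-fold serial dilution on plate in Middlebrook 7H9 broth, in triplicate. Isoniazid as positive control. Plates sealed, 37 °C for 5 days. Then 1:1 Alamar Blue/10% Tween 80 added, 24 h more. Blue = inhibition, pink = growth. MIC taken as lowest inhibiting concentration.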

Staphylococcus aureus = test: Antibacterial activity against Staphylococcus aureus after 24 hrs by broth microdilution method; format: functional
How it was run: (§1)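 Broth microdilution, 96-well. Inoculum from 24 h broth cultures adjusted to 0.5 McFarland. Compounds dissolved in DMSO at 1 mg/mL (stock), two-fold serial dilutions in tryptone broth (1000 to 3.9 μg/mL). Positive controls: tetracyclin for bacteria, nystatin for fungi. Incubated 37 °C, 24 h. Then 0.01% aqueous resazurin added for viability. MIC = lowest concentration inhibiting growth.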

Escherichia coli = test: Antibacterial activity against Escherichia coli after 24 hrs by broth microdilution method; format: functional; how it was run: as §1
Salmonella typhi = test: Antibacterial activity against Salmonella typhi after 24 hrs by broth microdilution method; format: functional, Salmonella enterica subsp. enterica serovar Typhi; settings: Salmonella enterica; how it was run: as §1
Candida albicans = test: Antifungal activity against Candida albicans after 24 hrs by broth microdilution method; format: functional; how it was run: as §1

For `Cn1c(=O)c2ncn(Cc3cc(=O)oc4ccc(C(C)(C)C)cc34)c2n(C)c1=O`, the Activity [1] was 96%, the MIC [2] was 0.48 µg/mL (≈ 1.22 µM) and the MIC (Staphylococcus aureus) was 7.8 µg/mL (≈ 19.8 µM). For the same molecule, the MIC (Escherichia coli) was 3.9 µg/mL (≈ 9.89 µM), the MIC (Salmonella typhi) was 7.8 µg/mL (≈ 19.8 µM) and the MIC (Candida albicans) was 62.5 µg/mL (≈ 158 µM).
Work on `Cn1c(=O)c2ncn(Cc3cc(=O)oc4c3ccc3ccccc34)c2n(C)c1=O` yielded an Activity [1] of 16%, an MIC (Staphylococcus aureus) of 15.6 µg/mL (≈ 40.2 µM) and an MIC (Escherichia coli) of 15.6 µg/mL (≈ 40.2 µM). For the same molecule, the MIC (Salmonella typhi) was 62.5 µg/mL (≈ 161 µM) and the MIC (Candida albicans) was 62.5 µg/mL (≈ 161 µM).
`Cc1cc(C)c2c(Cn3cnc4c(=O)n(C)c(=O)n(C)c43)cc(=O)oc2c1` showed an Activity [1] of 94%, an MIC [2] of 0.97 µg/mL (≈ 2.65 µM) and an MIC (Staphylococcus aureus) of 15.6 µg/mL (≈ 42.6 µM). For the same molecule, the MIC (Escherichia coli) was 125 µg/mL (≈ 341 µM), the MIC (Salmonella typhi) was 250 µg/mL (≈ 682 µM) and the MIC (Candida albicans) was 250 µg/mL (≈ 682 µM).
`Cc1ccc2c(Cn3cnc4c(=O)n(C)c(=O)n(C)c43)cc(=O)oc2c1` showed an Activity [1] of 92%, an MIC [2] of 1.95 µg/mL (≈ 5.53 µM) and an MIC (Staphylococcus aureus) of 62.5 µg/mL (≈ 177 µM). It also gave an MIC (Escherichia coli) of 31.3 µg/mL (≈ 88.8 µM), an MIC (Salmonella typhi) of 125 µg/mL (≈ 355 µM) and an MIC (Candida albicans) of 31.3 µg/mL (≈ 88.8 µM).
`Cn1c(=O)c2ncn(Cc3cc(=O)oc4ccc5ccccc5c34)c2n(C)c1=O` gave an Activity [1] of 92%, an MIC [2] of 1.95 µg/mL (≈ 5.02 µM) and an MIC (Staphylococcus aureus) of 7.8 µg/mL (≈ 20.1 µM). For the same molecule, the MIC (Escherichia coli) was 7.8 µg/mL (≈ 20.1 µM), the MIC (Salmonella typhi) was 15.6 µg/mL (≈ 40.2 µM) and the MIC (Candida albicans) was 62.5 µg/mL (≈ 161 µM).
`Cn1c(=O)c2ncn(Cc3cc(=O)oc4ccc(Cl)cc34)c2n(C)c1=O` gave an Activity [1] of 92%, an MIC [2] of 3.9 µg/mL (≈ 10.5 µM) and an MIC (Staphylococcus aureus) of 31.3 µg/mL (≈ 84 µM). For the same molecule, the MIC (Escherichia coli) was 31.3 µg/mL (≈ 84 µM), the MIC (Salmonella typhi) was 62.5 µg/mL (≈ 168 µM) and the MIC (Candida albicans) was 125 µg/mL (≈ 335 µM).
With `Cc1ccc2oc(=O)cc(Cn3cnc4c(=O)n(C)c(=O)n(C)c43)c2c1` the Activity [1] was 96%, the MIC [2] was 0.12 µg/mL (≈ 0.341 µM) and the MIC (Staphylococcus aureus) was 3.9 µg/mL (≈ 11.1 µM). It also gave an MIC (Escherichia coli) of 3.9 µg/mL (≈ 11.1 µM), an MIC (Salmonella typhi) of 7.8 µg/mL (≈ 22.1 µM) and an MIC (Candida albicans) of 31.3 µg/mL (≈ 88.8 µM).
`Cn1c(=O)c2ncn(Cc3cc(=O)oc4cc(O)ccc34)c2n(C)c1=O` showed an Activity [1] of 15%, an MIC (Staphylococcus aureus) of 15.6 µg/mL (≈ 44 µM) and an MIC (Escherichia coli) of 125 µg/mL (≈ 353 µM). The MIC (Salmonella typhi) was 31.5 µg/mL (≈ 88.9 µM) and the MIC (Candida albicans) was 62.5 µg/mL (≈ 176 µM).
`Cn1c(=O)c2ncn(Cc3cc(=O)oc4ccc(Br)cc34)c2n(C)c1=O` showed an Activity [1] of 92%, an MIC [2] of 3.9 µg/mL (≈ 9.35 µM) and an MIC (Staphylococcus aureus) of 15.6 µg/mL (≈ 37.4 µM). For the same molecule, the MIC (Escherichia coli) was 31.3 µg/mL (≈ 75 µM), the MIC (Salmonella typhi) was 31.3 µg/mL (≈ 75 µM) and the MIC (Candida albicans) was 125 µg/mL (≈ 300 µM).
Molecule `COc1ccc2oc(=O)cc(Cn3cnc4c(=O)n(C)c(=O)n(C)c43)c2c1` has an Activity [1] of 56%, an MIC (Staphylococcus aureus) of 7.8 µg/mL (≈ 21.2 µM) and an MIC (Escherichia coli) of 7.8 µg/mL (≈ 21.2 µM). For the same molecule, the MIC (Salmonella typhi) was 7.8 µg/mL (≈ 21.2 µM) and the MIC (Candida albicans) was 31.3 µg/mL (≈ 85 µM).
In the case of `C[C@@H]1[C@H](O)[C@@H](C)/C=C/C=C/C=C/C=C/C=C/C=C/C=C/[C@H](O[C@@H]2O[C@H](C)[C@@H](O)[C@H](N)[C@@H]2O)C[C@@H]2O[C@](O)(C[C@@H](O)C[C@@H](O)[C@H](O)CC[C@@H](O)C[C@@H](O)CC(=O)O[C@H]1C)C[C@H](O)[C@H]2C(=O)O` [AMPHOTERICIN B], the MIC (Candida albicans) is reported as 0.97 µg/mL (≈ 1.05 µM).
With `NNC(=O)c1ccncc1` [ISONIAZID] the Activity [1] was 100% and the MIC [2] was 0.06 µg/mL (≈ 0.438 µM).
Work on `CN(C)[C@@H]1C(O)=C(C(N)=O)C(=O)[C@@]2(O)C(O)=C3C(=O)c4c(O)cccc4[C@@](C)(O)[C@H]3C[C@@H]12` [TETRACYCLINE] yielded an MIC (Staphylococcus aureus) of 3.9 µg/mL (≈ 8.78 µM), an MIC (Escherichia coli) of 3.9 µg/mL (≈ 8.78 µM) and an MIC (Salmonella typhi) of 3.9 µg/mL (≈ 8.78 µM).

Reference: ChEMBL document CHEMBL4196015, “Synthesis of coumarin-theophylline hybrids as a new class of anti-tubercular and anti-microbial agents” (2018)
